Screening results: PubChem BioAssay, several laboratories
SR-BI HDL uptake: blocks mouse SR-BI lipid uptake from DiI-HDL; ldlA[mSR-BI] CHO cells, DiI-HDL uptake fluorescence, 3 h; Q61009; inhibition, % at 12.5 µM; 0.96% of 320,000 active;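 active = mean replicate inhibition of at least 70% and a set share of replicates each scoring 70 or more; inconclusive = meets just one of the two criteria; inactive = fails both criteria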;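 note: 0% = median of neutral control wells and 100% = median of positive control wells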
Target sequence (Q61009 whole entry, looked up): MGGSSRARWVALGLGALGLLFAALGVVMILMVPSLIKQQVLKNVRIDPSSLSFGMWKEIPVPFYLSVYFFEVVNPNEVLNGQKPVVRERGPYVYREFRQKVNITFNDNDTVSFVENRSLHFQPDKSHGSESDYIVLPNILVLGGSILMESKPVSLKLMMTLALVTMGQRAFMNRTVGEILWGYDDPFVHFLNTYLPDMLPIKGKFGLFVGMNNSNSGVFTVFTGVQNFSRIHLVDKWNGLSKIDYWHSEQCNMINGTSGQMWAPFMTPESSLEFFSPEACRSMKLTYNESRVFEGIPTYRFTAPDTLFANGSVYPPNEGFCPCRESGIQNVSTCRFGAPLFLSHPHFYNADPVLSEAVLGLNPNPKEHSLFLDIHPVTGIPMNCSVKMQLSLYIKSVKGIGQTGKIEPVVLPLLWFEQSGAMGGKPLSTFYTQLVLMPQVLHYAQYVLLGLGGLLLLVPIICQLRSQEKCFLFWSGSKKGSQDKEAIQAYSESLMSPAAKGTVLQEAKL
SR-BI DiI-HDL act: SR-BI HDL lipid transfer activation. CHO ldlA[mSR-BI] cells, DiI-HDL uptake fluorescence, 3 h; 100 = double the neutral-control signal. activation, % at 12.5 µM. 0.096% of 320,000 active. AID 504775;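 active = mean replicate activation of at least 60% and every replicate at or above 60%; inconclusive = mean or all-replicate condition met, but not both; inactive = mean below 60% and not all replicates reaching 60%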;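 note: 0% = median plate neutral-control signal and 100% = twice that signal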
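Assay system: CHO ldlA[mSR-BI] cells, LDL receptor-null, SR-BI overexpressing; medium: Ham's F12 with 0.5% BSA, HEPES 25 mM, pH 7.4; also added: DiI-HDL 10 µg/mL; timing: 3 h uptake period with compound, 37 °C; signal: DiI fluorescence, bottom read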
ABCB6 inh MLPCN: human ABCB6 transporter inhibition; AID 602162; Q9NP58; K562-ABCB6 porphyrin accumulation, flow cytometry, 1 h; hits give low values; fluorescence ratio to DMSO, % at 10 µM; 0.19% of 360,000 active;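 active = fluorescence ratio to DMSO below 75%, the collection mean minus 3 SD; inconclusive = too few cells collected in the well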;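 note: signal is porphyrin accumulated inside mitochondria; 100% equals median channel fluorescence of DMSO control wells; lower ratio means ABCB6 inhibition with less porphyrin fluorescence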
HIF activator: HIF pathway transcriptional activation. U2OS HRE-luciferase reporter, luminescence; normalized: DMSO 0%, desferrioxamine 100%. 0.32% of 300,000 active. AID 1910. activation, % at 7.5 µM (by protocol);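 active = mean activation of at least 10% of the iron chelator positive control signal, with at least half of replicates also reaching 10%; inconclusive = mean and replicate majority disagree about reaching 10%; inactive = mean and most replicates under 10%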
AHR activator: human AHR activation | activation, % at 5 µM | P35869 | 2.5% of 320,000 active | AHR-responsive luciferase reporter cells, luminescence; in the data active = activation above about 47%;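 note: 0% = vehicle wells and 100% = reference agonist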
FXN GAA850 act: increases GAA850 frataxin promoter reporter activity | activation, % at 6 µM | 0.56% of 360,000 active | HEK293 lucGAA850 FXN promoter luciferase reporter, 24 h; percent of 10 µM SAHA response;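 active = activation above the average of all compounds screened plus 3 SD, cutoff fixed separately per campaign, cut at about 7.5% in these data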;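 note: 0% = DMSO wells and 100% = 10 µM SAHA wells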
An asterisk follows results filed as active; ? = inconclusive; . = not tested or not shown. A selection: hits, their analogues and other compounds. The true share with any hit is near 3.9%.

SMILES	SR-BI HDL uptake	SR-BI DiI-HDL act	ABCB6 inh MLPCN	HIF activator	AHR activator	FXN GAA850 act
COc1cccc(-c2sc3ccc(OC)cc3c2C#CCCO)c1	62	-62	105	.	69*	4
CC1CCC(C(C)C)C(OC(=O)Cn2c(-c3ccc(F)cc3)[n+](C)c3ccccc32)C1 (configuration not stated)	-17	17	90	.	0	-6
CCOC(=O)c1c(NC(=O)C(C)NCc2ccco2)sc2c1CCC(C)C2 (configuration not stated)	21	-21	109	1	51*	0
Cc1ccc(C(=O)Nc2cc(Cl)ccc2N2CCCCC2)s1	77*	-77	96	0	1	1
O=C1C=C(c2cc(C(F)(F)F)cc(C(F)(F)F)c2)C[C@@H](c2ccc(Cl)cc2)C1	74*	-74	98	.	0	-1
O=C(Nc1ccc(Cl)c(Cl)c1)c1ccncc1	2	-2	90	2	65*	3
COc1ccc(CNc2ncccc2[N+](=O)[O-])cc1	4	-4	95	4	14	1
N#Cc1ccccc1Cn1cc(/C=N/Nc2ccc([N+](=O)[O-])cn2)c2ccccc21	96*	-96	468	0	3	-2
Cc1cc(OCC(=O)Nc2cccnc2)c2c(C)cc(=O)oc2c1	-18	18	93	0	64*	-1
CC(C)(C(=O)N1CCC1(C)C(=O)NS(=O)(=O)c1cccc(F)c1)c1ccccc1 (configuration not stated)	.	.	98	.	.	0
CC(=O)Nc1ccc(NC(=O)c2c(C)nn(Cc3ccccc3)c2Cl)cc1	9	-9	90	0	-3	2
COc1ccc(C)c(NC(=O)C2CC(=O)NC3=C2C(=O)CCC3)c1 (configuration not stated)	-22	22	100	-1	3	1
CCOC(=O)c1c(C)[nH]c(C(=O)COC(=O)c2ccc(N3CCCC3=O)cc2)c1C	-63	63*	95	0	0	-1
Cc1cc(F)cc(-c2cc(C(=O)NCc3ccc(C(F)(F)F)cc3)[nH]n2)c1	.	.	98	.	.	0
COc1ccc(/C=N/NC(=O)c2cccs2)c2ccccc12	12	-12	93	2	53*	6
COc1ccc2oc(C(=O)Nc3ccc(C)cn3)c(C)c2c1	-16	16	93	4	75*	1
O=C(O)c1ccc(S(=O)(=O)c2ccc3c(c2)C(=O)N(c2ccccc2[N+](=O)[O-])C3=O)cc1	-13	13	98	-1	2	2
COc1cccc(NC(=O)N2CCCCCC2)c1	-18	18	97	3	12	3
CN1/C(=C\C(=O)COc2ccc3c(c2)OCO3)C(C)(C)c2ccccc21	0	0	292	1	56*	-4
N/C(=N\OC(=O)c1ccc(Br)cc1)c1ccncc1	-14	14	106	1	-7	3
COc1ccc(NC(=O)Nc2ccc(CC(=O)O)cc2)cc1	-31	31	99	27*	-1	-1
Cc1ccc(Nc2nc(=O)c3cccnc3s2)cc1	7	-7	99	2	69*	6
COc1cccc(C(=O)Nc2ccc(C3CC3(Cl)Cl)cc2)c1 (configuration not stated)	35	-35	100	2	73*	7
COc1ccccc1S(=O)(=O)Cc1ccc(C(=O)N2CCN(c3ccccn3)CC2)o1	28	-28	100	.	66*	-1
CC(=O)NNC(=O)c1cc2sccc2s1	-1	1	98	0	2	-1
SMILES	SR-BI HDL uptake	SR-BI DiI-HDL act	ABCB6 inh MLPCN	HIF activator	AHR activator	FXN GAA850 act
O=C1N=c2ccc(Br)cc2=C1c1sc(=O)[nH]c1O	.	.	.	0	64*	.
COc1ccc(NC(=O)c2sccc2-n2cccc2)cc1	43	-43	98	0	26	3
CCOC(=O)C1CCN(C(=O)COC(=O)/C=C/c2cccc(OC)c2OC)CC1	-9	9	93	.	0	1
Cc1nn(-c2ccc(Cl)cc2)c(N)c1C(O)(CSc1nccn1C)C(F)(F)F (configuration not stated)	19	-19	92	.	48*	-2
COc1ccc([C@@H]2[C@@H]3C(=O)N(C(C)(C)C)C(=O)[C@@H]3[C@]3(Cc4ccccc4)C(=O)N(c4cccc(Cl)c4)C(=O)N23)cc1	-7	7	98	1	3	2
Cc1cc(NC(=O)CSCC(=O)OCC(=O)c2cccc(Br)c2)no1	-5	5	95	.	5	0
Cc1ccc(C(C(=O)NC2CCCCC2)N(CCC(C)C)C(=O)CNC(=O)c2ccco2)o1 (configuration not stated)	14	-14	107	0	1	0
NNc1nc(Nc2ccc([N+](=O)[O-])cc2)nc(N2CCCCCC2)n1	-2	2	97	-1	68*	4
COc1nc(-c2ccncc2)nc2ccccc12	26	-26	77	-1	75*	2
COc1cccc(N2CCN(S(=O)(=O)c3c(C)[nH]c(C)c3C(=O)N3CCCC3)CC2)c1	-21	21	96	0	19	1
Cc1ccc(NC(=O)CSCC(=O)NCCc2ccccc2)cc1	-9	9	96	0	0	-1
Cc1ccc(C2N(c3ccccc3)C(=O)N3CCCN23)cc1 (configuration not stated)	-13	13	98	1	-2	0
COc1ccccc1NC(=O)CSC1=NC(=O)C(Cc2ccccc2)C(=O)N1 (configuration not stated)	.	.	86	0	0	-1
CCOCCCNC(=O)C(NC(=O)Cc1c[nH]c2ccccc12)c1ccccc1 (configuration not stated)	2	-2	101	0	13	-1
Cn1cc(/C=C/c2cc[n+](C)cc2)c2cc(Cl)ccc21	-1	1	828	-2	47*	-5
CCN(CC)S(=O)(=O)c1ccc(OC)c(NC(=O)c2ccc([N+](=O)[O-])cc2)c1	24	-24	102	0	3	1
C=CCNc1nc(NCc2ccccc2)c(C#N)c2c1CN(C)CC2	-7	7	98	-1	54*	-1
COc1cc(/C=N\NC(=O)c2ccc(-c3ccccc3)cc2)cc(OC)c1O	92*	-92	96	5	23	1
CCOc1cc(NC(=S)Nc2ccccc2)c(OCC)cc1NC(=O)c1ccccc1	81*	-81	103	-1	23	-1
Cc1ccc(CNC(=O)CN2C(=O)CSc3ccc(S(=O)(=O)N4CCC(C)CC4)cc32)cc1	-5	5	100	0	2	-1
COc1ccc(NC(=O)c2cc3c(s2)CCC3)cc1S(=O)(=O)N1CCOCC1	70*	-70	96	0	20	-1
